System: MS2 coat protein
Assay: apparent Kd, MS2 coat protein; higher = weaker binding; RNA-MaP array; FMN 200 µM where present
Procedure, shortened: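 The apparent Kd is reported as the median of filtered per-cluster binding-curve fits. To get these curves, designs transcribed by stalled E. coli RNA polymerase on Illumina sequencing-chip clusters were titrated with SNAP-549-labelled MS2 coat protein from 0.7 or 1.5 nM, doubling to 3 µM. Titrations were run without and then with constant ligand in 100 mM Tris-HCl pH 7.5, 80 mM KCl, 4 mM MgCl2, BSA, DTT, yeast tRNA and Tween-20, and green signal was normalised to red-channel RNA signal and control-cluster median Fmax.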

[1] = designed as: OFF switch for flavin mononucleotide, no ligand
[2] = ligand present: flavin mononucleotide, designed as: OFF switch for flavin mononucleotide
[3] = designed as: ON switch for flavin mononucleotide, no ligand
[4] = ligand present: flavin mononucleotide, designed as: ON switch for flavin mononucleotide

Sequence | apparent Kd [1] | apparent Kd [2] | apparent Kd [3] | apparent Kd [4]
UAUAUAAUAAGAGCUGGCUCUAAAACAUGAGGAUCACCCAUGUAGGAUAUCAGCACGAUAAGUGCUGAGAAGGACAACCAGCUC | 16.3 nM | 17.3 nM | – | –
UUGAUAAGGAGAGGAUAUGGACAUGAGGAUCACCCAUGUACAUGGGAAUAUUUACUGAAUUCUUACUAGAAGGCUUACAUAUUU | 15.7 nM | 13.3 nM | – | –
AGCUGUGGCCGAGGAUAUCUACUAAUCCAAACCGAAAUAUAAUCGGACAUGAGGAUCACCCAUGUAGAGAAGGCGGUCUCAGCA | 254 nM | 410 nM | – | –
AUAAAUAUAGCGAUAUGAUCGAGAGAUCAUGUCGCUAAAGUUAGAAGGACAUGAGGAUCACCCAUGUAGGAUAUGGGAGUAUGA | – | – | 170 nM | 62.8 nM
AAAAAACAUGAGGAUCACCCAUGUGAGGAUAUCGUGCAGAAAAAAAAAAAAAACUGCACGAGAAGGCACAUGAA | 237 nM | 460 nM | – | –
AAACUCAUGCAGAAGGGACAAACGGGUGGGAUCUGCAUGUGCACAUGAGGAUCACCCAUGUGGUGUCAGGAUAUGCUGGGCACG | 102 nM | 75.2 nM | – | –
UUGUGGGAGCAGGAUAUCUUAUUUUUUUUUUGUGGAGAAGGGCUGACAUGAGGAUCACCCAUGUGGUCCUAGAU | 28.2 nM | 27.9 nM | – | –
CACAUGGUUACAGGAUAUGUUAGGUUGCAGUUGAUUGGUUAUUAAAAUAUUACAGAAGGGUAAGACAUGAGGAUCACCCAUGUG | – | – | 175 nM | 97.5 nM
UGUGUUAUUGGAGGAUAUCGAUAUCAAACAUGAGGAUCACCCAUGUUGAGGAUCACACAUGUACAUGAGAAGGCCGACGUAGUG | – | – | 13.3 nM | 14.5 nM
UAUGAGCGAGGAUAUGCUUGGGACGUCGUUCUUGCGGCGAGACAUGAGGAUCACCCAUGUAGAAGGCGCGAGCG | 18.4 nM | 18.5 nM | – | –
GAUUAUAAGUAAGGAUAUGUAUAUGAAACAUCUACAGAAGGUACAUGAGGAUCACCCAUGUUCUUGCAGCGUGACUCUGUGAUC | 63.6 nM | 130 nM | – | –
AGCCAGGACGGGUGCCUGAGCGGGAGAAGGUACGAGGGAUCGUCUGGACAUGAGGAUCACCCAUGUAAGGAUAUCCCGCCUAUU | 8.78 nM | 18.1 nM | – | –
CAAAAGGAAGGAUAUGCAUCGGGAGGUGCUCAGCAUCAAAUACAUGAGGAUCACCCAUGUAGAAGGUCUGAAAA | 32.1 nM | 85.7 nM | – | –
GUAGCUAUCGGAGGAUAUUCAUUAAACAUGAGGAUCACCCAUGUUAAAUUGGGAGAAGGCCGAUAGCUACAAGAGCGAAAGCUC | – | – | 7.16 nM | 5.45 nM
GGAUGUGUGUAAGGAUAUGCAUCACUGAGAAAUUUAGUGAGGAAGAUCACAUGAGGAUCACCCAUGUAGAAGGUACACACGUGG | 10.8 nM | 52.7 nM | – | –
GGUGAAUGAACAUGAGGAUCACCCAUGUCCAGGAAACUGAAUGAGGAUAUCCAUAGCAAAGCUAUGGAGAAGGCAUGGGUCACC | – | – | 562 nM | 241 nM
CAUUAUUAUCGAGGAUAUCCUAUUGAAAUUCUGGGAGAAGGCGGACUCAACAUGAGGAUCACCCAUGUGAGACGGGUGCUAGGG | 26.8 nM | 25.2 nM | – | –
AACUGACGACAUCAGUUGCGUAGGCAGGAUAUACAUGAGGAUCACCCAUGUGCAUGAUGCUACGAGUAGAAGGGCCGAGGCGAU | 6.77 nM | 13.4 nM | – | –
ACAUGAGGAUGAGGAUAUUCAUCCAUGAGGAUAGAAGAAGGCAUACAUGAGGAUCACCCAUGUAUACACAUGAGGAUCCCUUAU | 44.5 nM | 121 nM | – | –
AGAGCCUCGUGAGGAUAUACAUGAGGAUCACCCAUGUAAUAAGAUCAACGGAGGAAACUCCGAAUGUAGAAGGCACGAGGCUCA | 37.2 nM | 423 nM | – | –
GUGGGUGAUGGAGGAUAUGACGACGGGUUUUACAUGAGGAUCACCCAUGUGGCGUUCCGCAAAAGUCAGAAGGCCAGGUAUACU | – | – | 332 nM | 40.6 nM

Sequence | apparent Kd [1] | apparent Kd [2] | apparent Kd [3] | apparent Kd [4]
CGGUGCUGAGGAUAUACAUGAGGAUCACCCAUGUGUUCCGGCUAGCUGACUGGCGCUUGUAGAAGGCAGUACUG | 17.3 nM | 101 nM | – | –
GCACGGCAUGUAGGAUAUGCAUAGCAUUGCUAUGCAGAAGGACAUGAGGAUCACCCAUGUAUGUAUUCCAUACAAUUCCCGUGC | 5.86 nM | 12 nM | – | –
UUAAAUCAUGUAGGAUAUGCAUGGCGAAGCUACGCAGAAGGACAUGAGGAUCACCCAUGUUAUAGCUACCGAGUUCGGUGGCAA | 109 nM | 224 nM | – | –
GCGUUCAUGUAGAAGGUACCUACAACAUAUUAUAAACGCUAGACACAUGAGGAUCACCCAUGUUGUAAGGAUAUACAUGAACGC | – | – | 49 nM | 22 nM
UUCGGCGCAGGAUAUACAGUUUUGUGUUGAAUCGGCGCGGGACAUGAGGAUCACCCAUGUAGAAGGGUGUUGAA | 682 nM | 470 nM | – | –
AUACCACGAGGAUAUCGUCUAUUCCACAUGAGGAUCACCCAUGUUAUCCAUGUUUCGUUUCGAGAAGGCGUGGGUU | 59.9 nM | 42.9 nM | – | –
UCCAUGUUAGGAUAUUACAUGCAGGCUGUAACACGCCGGUGUAAGAAGGAACAUGAGGAUCACCCAUGUGUCGU | 68 nM | 137 nM | – | –
AGGAGUACAGGAUAUACAUGAGGAUCACCCAUGUGAGAAUUAAGUGGCGUACCACAAAGUAGAAGGGUACUCCA | 50.5 nM | 198 nM | – | –
AACAUGGUACAGAAGGGCUAUUUAUUUAAUUAUUAUUUAGAACAGCAUAGCAGGAUAUGUUUAACAUGAGGAUCACCCAUGUAC | – | – | 71.3 nM | 14.7 nM
GAGGAACAUGAGGAUCACCCAUGUGAGGAUAUGCAUAGUGAGGUAGUAGACGUUGAAUGCAGAAGGUACACUGA | 47.6 nM | 34.3 nM | – | –
CGUGUCGCAUGAGGAUAUGGUCAGCUUUGCUGACCAGAAGGCAUGUCAAUAGACAUGAGGAUCACCCAUGUAGUUAAGACACGA | – | – | 592 nM | 39.8 nM
AAGAAGCACGCAGGAUAUCUCACCCAUGUAAGAAGAGAAGGGCGACAUGAGGAUCACCCAUGUCAACAUGAGGAUCACCCAUGU | 62.2 nM | 87.8 nM | – | –
AAUAACAGAGGAUAUACUAUUUUAUGUGUUUGUUGUUUUGAACAUGAGGAUCACCCAUGUAGAAGGCUGAAUAA | 22.6 nM | 25.6 nM | – | –
UGGUACAUGGGAGGAUAUCCUCAUGAGACAUGAGGAUCACCCAUGUAUUAUAAGCCGAAAGGCAAGGAGAAGGCCCAUGUACCU | – | – | 90.2 nM | 19.5 nM
UUUAUAAAUUAGAAGGCGUGAUGAAUUACAAUAGACAUGAGGAUCACCCAUGUGUAUUCAUGUCAUGAGGAUAUAGUCAUAUAU | – | – | 47.2 nM | 19.4 nM
AACAGUACAGGAUAUACAUGAGGAUCACCCAUGUGAGAAUUAAGUGGCGUACCACUAUGUAGAAGGGUACUGGA | 103 nM | 225 nM | – | –
CGUCUAUGCUAGAAGGCAUGAAACAUGAGGAUCACCCAUGUCAAAGACAUGAGGAUAUAGCAUAGACGAAAAGUGCGAAAGCAC | – | – | 4.43 nM | 3.26 nM
GAGGACUGUGCAGGAUAUACAUGAGGAUCACCCAUGUAGGUCGGUUCGAAAGUAGAAGGGCACGAUUGUCGAUAGCACGCGUGA | 97.5 nM | 39.2 nM | – | –
AGGUAAGAGUUAAUUGUGACGGUGAGAAGGCAAAUGGUUGUGAUUAACAUGAGGAUCACCCAUGUUGAGGAUAUCACCACCAUC | 29.5 nM | 137 nM | – | –
GGUGCGUUUGUGAGGAUAUGCUGGUCCUUGGGUCAGCAGAAGGCACAUGAGGAUCACCCAUGUGGUGUCGUACC | 358 nM | 42.9 nM | – | –
GGAUUACAUGAGGAUCACCCAUGUGAGGAUAUCGAUGUCCUGUCUUUCGUGCGGGACUCGAGAAGGCACUUGGA | 45.2 nM | 141 nM | – | –
